Assay [1] has as its system NCI-H1975. Put plainly: Cytotoxicity against human NCI-H1975 cells assessed as reduction in cell viability after 72 hrs by CCK8 assay. In kind it is functional, cell-based. The settings on record: Homo sapiens, NCI-H1975, 72 h; read-out: IC50. The method in brief:
(§1)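 Cells kept in RPMI or DMEM with 10% FBS and 1% penicillin/streptomycin at 37 °C in 5% CO2. Seeded at 400-800 cells/well in 384-well plates and exposed to varying compound concentrations, with solution-only control, for 72 h. CCK8 reagent added, then absorbance read at 450 nm. Plinabulin and TSA were positive controls. Mean SD of three experiments.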

The nature of assay [2]: Cytotoxicity against human BGC823 cells assessed as reduction in cell viability after 72 hrs by CCK8 assay. Conditions: Homo sapiens, BGC-823, 72 h; read-out: IC50. In kind it is functional, cell-based, BGC-823. The method in brief: as §1
On the technique in general: Tetrazolium assays rely on reduction of a dye to a coloured formazan, in cell work by metabolically active cells.

The test system of a further assay is HeLa. Put plainly: Cytotoxicity against human HeLa cells assessed as reduction in cell viability after 72 hrs by CCK8 assay. Format: functional, cell-based. Conditions: Homo sapiens, HeLa, 72 h; read-out: IC50. The method in brief:
as §1

The nature of assay [3]: Cytotoxicity against human HuH7 cells assessed as reduction in cell viability after 72 hrs by CCK8 assay. Conditions: Homo sapiens, Huh-7, 72 h; read-out: IC50. Format: functional, cell-based, Huh-7. The method in brief:
as §1

In a further assay the test system is MCF7. Put plainly: Cytotoxicity against human MCF7 cells assessed as reduction in cell viability after 72 hrs by CCK8 assay. In kind it is functional, cell-based. The settings on record: Homo sapiens, MCF7, 72 h; read-out: IC50. The method in brief: as §1
Another assay has as its system A549. Put plainly: Cytotoxicity against human A549 cells assessed as reduction in cell viability after 72 hrs by CCK8 assay. In kind it is functional, cell-based. The settings on record: Homo sapiens, A549, 72 h; read-out: IC50. The method in brief:
as §1

Another assay has as its system HL-60. Put plainly: Cytotoxicity against human HL60 cells assessed as reduction in cell viability after 72 hrs by CCK8 assay. Format: functional, cell-based. Conditions: Homo sapiens, HL-60, 72 h; read-out: IC50. The method in brief: as §1
Assay [4] relates to K562. Description: Cytotoxicity against human K562 cells assessed as reduction in cell viability after 72 hrs by CCK8 assay. In kind it is functional, cell-based. Conditions: Homo sapiens, K562, 72 h; read-out: IC50. The method in brief: as §1
In another assay the test system is MOLT-4. Description: Cytotoxicity against human MOLT4 cells assessed as reduction in cell viability after 72 hrs by CCK8 assay. In kind it is functional, cell-based. Conditions: Homo sapiens, MOLT-4, 72 h; read-out: IC50. The method in brief:
as §1

Assay [5] deals with U-937. Description: Cytotoxicity against human U937 cells assessed as reduction in cell viability after 72 hrs by CCK8 assay. Format: functional, cell-based. Conditions: Homo sapiens, U-937, 72 h; read-out: IC50. The method in brief: as §1
Assay [6] has as its system U-937. Description: Cytotoxicity against human U937 cells assessed as viable cells at 5 uM after 24 hrs by CCK8 assay relative to control. In kind it is functional. The settings on record: U-937, 24 h, read-out: Activity. The method in brief:
(§2)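 Viability of U937, K562 and H1975 cells cultured in RPMI or DMEM with 10% FBS and 1% penicillin/streptomycin at 37 °C in 5% CO2. Cells treated at two fixed concentrations (5 or 10) for 24 or 48 h. Viable cells measured by CCK8 and expressed relative to control. Mean SD of three experiments.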

The subject of assay [7] is U-937. Description: Cytotoxicity against human U937 cells assessed as viable cells at 10 uM after 24 hrs by CCK8 assay relative to control. In kind it is functional. Conditions: U-937, 24 h, read-out: Activity. The method in brief:
as §2

In assay [8] the test system is U-937. Description: Cytotoxicity against human U937 cells assessed as viable cells at 5 uM after 48 hrs by CCK8 assay relative to control. In kind it is functional. Conditions: U-937, 48 h, read-out: Activity. The method in brief:
as §2

The test system of assay [9] is U-937. Description: Cytotoxicity against human U937 cells assessed as viable cells at 10 uM after 48 hrs by CCK8 assay relative to control. In kind it is functional. Conditions: U-937, 48 h, read-out: Activity. The method in brief:
as §2

Assay [10] has as its system K562. Description: Cytotoxicity against human K562 cells assessed as viable cells at 5 uM after 24 hrs by CCK8 assay relative to control. In kind it is functional. Conditions: K562, 24 h, read-out: Activity. The method in brief: as §2
The test system of assay [11] is K562. Put plainly: Cytotoxicity against human K562 cells assessed as viable cells at 10 uM after 24 hrs by CCK8 assay relative to control. In kind it is functional. The settings on record: K562, 24 h, read-out: Activity. The method in brief: as §2
Assay [12] concerns K562. Put plainly: Cytotoxicity against human K562 cells assessed as viable cells at 5 uM after 48 hrs by CCK8 assay relative to control. In kind it is functional. Conditions: K562, 48 h, read-out: Activity. The method in brief:
as §2

The test system of assay [13] is K562. Put plainly: Cytotoxicity against human K562 cells assessed as viable cells at 10 uM after 48 hrs by CCK8 assay relative to control. In kind it is functional. The settings on record: K562, 48 h, read-out: Activity. The method in brief:
as §2

In assay [14] the test system is NCI-H1975. Put plainly: Cytotoxicity against human NCI-H1975 cells assessed as viable cells at 5 uM after 24 hrs by CCK8 assay relative to control. Format: functional. Conditions: NCI-H1975, 24 h, read-out: Activity. The method in brief:
as §2

Assay [15] relates to NCI-H1975. Put plainly: Cytotoxicity against human NCI-H1975 cells assessed as viable cells at 10 uM after 24 hrs by CCK8 assay relative to control. Format: functional. Conditions: NCI-H1975, 24 h, read-out: Activity. The method in brief:
as §2

Assay [16] relates to NCI-H1975. Put plainly: Cytotoxicity against human NCI-H1975 cells assessed as viable cells at 5 uM after 48 hrs by CCK8 assay relative to control. The settings on record: NCI-H1975, 48 h, read-out: Activity. Format: functional. The method in brief: as §2
The test system of assay [17] is NCI-H1975. Put plainly: Cytotoxicity against human NCI-H1975 cells assessed as viable cells at 10 uM after 48 hrs by CCK8 assay relative to control. The settings on record: NCI-H1975, 48 h, read-out: Activity. Format: functional. The method in brief: as §2

As usually defined, the IC50 is the point on the concentration scale where inhibition reaches its midpoint. `C=CCn1c(=O)/c(=C\c2cccc(Cl)c2Cl)[nH]c(=O)/c1=C\c1ccccc1OC`: the IC50 turned out to be 4.5 µM with NCI-H1975 [1]; 2200 nM in assay [2]; 1600 nM in the assay on HeLa; 1200 nM in assay [3]; 2100 nM in the assay with MCF7; 2300 nM in the assay with A549. The IC50 in the assay on HL-60 amounted to 2000 nM; in the assay with K562 [4] it was 900 nM; in the assay on MOLT-4, 1200 nM; with U-937 [5], 500 nM. The viability at 5 µM in the assay on U-937 [6] was determined as 7%; in the assay with U-937 [8], 0.9%; in the assay on K562 [10], 104%; in the assay with K562 [12], 24.2%; in the assay on NCI-H1975 [14], 107%; in the assay on NCI-H1975 [16], 42.7%. Moreover, the viability at 10 µM in the assay with U-937 [7] is 8.7%; with U-937 [9], 1.3%; in the assay on K562 [11] it was 103%; with K562 [13], 14.9%; with NCI-H1975 [15], 98.9%; in the assay with NCI-H1975 [17], 42.6%.

The values are drawn from ChEMBL document CHEMBL3286120, “Design and synthesis of novel soluble 2,5-diketopiperazine derivatives as potential anticancer agents” (Eur J Med Chem, 2014).
